In ChEMBL document CHEMBL4130443, “Targeting breast cancer stem cells by novel HDAC3-selective inhibitors” (Eur J Med Chem, 2017) one finds IC50, Ratio IC50 and inhibition data, which are given here for 22 compounds.

Assay [1] deals with T1, Histone deacetylase 2 (Homo sapiens, UniProt Q92769). The assay is described as follows: Inhibition of human HDAC2 using p53 (379 to 382 residues) derived fluorogenic peptide RHKKAc.
Assay [2] has as its target Histone deacetylase 3/Nuclear receptor corepressor 2 (HDAC3/NCoR2) (Homo sapiens, UniProt O15379). The assay is described as follows: Inhibition of human HDAC3/NCOR2 using p53 (379 to 382 residues) derived fluorogenic peptide RHKKAc. Type of assay: protein-complex assay.
Assay [3] has as its target T2, Histone deacetylase 1 (Homo sapiens, UniProt Q13547). As to the kind of experiment: Inhibition of human HDAC1 using p53 (379 to 382 residues) derived fluorogenic peptide RHKKAc.
For assay [4], the species on record is Homo sapiens. As to the kind of experiment: Selectivity index, ratio of IC50 for human HDAC1 to IC50 for human HDAC3.
For assay [5], the target named is Histone deacetylase 4 (Homo sapiens) (UniProt P56524). As to the kind of experiment: Inhibition of human HDAC4 at 1 uM using Boc-Lys(trifluoroacetyl)-AMC substrate. In outline: (§1)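 Isoform profiling run by a commercial vendor with compounds at 1 µM. Values are percent inhibition, each the average of two determinations.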
Chain of Histone deacetylase 4 (Homo sapiens) (P56524 whole entry, canonical isoform): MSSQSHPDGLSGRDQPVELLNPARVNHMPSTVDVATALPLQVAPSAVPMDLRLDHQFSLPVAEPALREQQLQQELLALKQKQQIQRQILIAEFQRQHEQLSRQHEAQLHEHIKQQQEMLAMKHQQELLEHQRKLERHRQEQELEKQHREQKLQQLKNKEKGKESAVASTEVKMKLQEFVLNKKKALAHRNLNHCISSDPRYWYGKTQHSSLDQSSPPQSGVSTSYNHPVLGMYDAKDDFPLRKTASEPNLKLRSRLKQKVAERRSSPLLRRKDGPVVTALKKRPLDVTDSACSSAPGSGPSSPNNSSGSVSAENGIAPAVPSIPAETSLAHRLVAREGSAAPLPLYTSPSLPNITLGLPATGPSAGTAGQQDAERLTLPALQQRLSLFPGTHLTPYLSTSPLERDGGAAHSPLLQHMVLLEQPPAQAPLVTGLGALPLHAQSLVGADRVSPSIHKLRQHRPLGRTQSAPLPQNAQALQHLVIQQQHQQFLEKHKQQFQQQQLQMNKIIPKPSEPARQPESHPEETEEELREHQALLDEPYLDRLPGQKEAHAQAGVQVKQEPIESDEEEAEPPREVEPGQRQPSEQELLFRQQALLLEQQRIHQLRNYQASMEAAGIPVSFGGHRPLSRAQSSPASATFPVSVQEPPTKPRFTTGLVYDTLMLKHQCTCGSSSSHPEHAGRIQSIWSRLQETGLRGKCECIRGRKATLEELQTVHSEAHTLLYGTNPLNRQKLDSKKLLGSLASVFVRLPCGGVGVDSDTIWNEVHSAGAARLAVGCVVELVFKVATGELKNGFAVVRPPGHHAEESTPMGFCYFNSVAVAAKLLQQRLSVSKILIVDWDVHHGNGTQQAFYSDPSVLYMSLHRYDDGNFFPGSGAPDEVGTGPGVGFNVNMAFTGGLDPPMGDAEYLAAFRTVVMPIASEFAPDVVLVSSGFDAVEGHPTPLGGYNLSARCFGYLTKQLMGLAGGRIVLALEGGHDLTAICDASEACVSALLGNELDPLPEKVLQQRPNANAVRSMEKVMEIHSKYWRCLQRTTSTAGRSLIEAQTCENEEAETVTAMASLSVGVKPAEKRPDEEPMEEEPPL
For assay [6], the target named is T3, Protein deacetylase HDAC6 (Homo sapiens) (UniProt Q9UBN7).
T3 sequence (whole entry): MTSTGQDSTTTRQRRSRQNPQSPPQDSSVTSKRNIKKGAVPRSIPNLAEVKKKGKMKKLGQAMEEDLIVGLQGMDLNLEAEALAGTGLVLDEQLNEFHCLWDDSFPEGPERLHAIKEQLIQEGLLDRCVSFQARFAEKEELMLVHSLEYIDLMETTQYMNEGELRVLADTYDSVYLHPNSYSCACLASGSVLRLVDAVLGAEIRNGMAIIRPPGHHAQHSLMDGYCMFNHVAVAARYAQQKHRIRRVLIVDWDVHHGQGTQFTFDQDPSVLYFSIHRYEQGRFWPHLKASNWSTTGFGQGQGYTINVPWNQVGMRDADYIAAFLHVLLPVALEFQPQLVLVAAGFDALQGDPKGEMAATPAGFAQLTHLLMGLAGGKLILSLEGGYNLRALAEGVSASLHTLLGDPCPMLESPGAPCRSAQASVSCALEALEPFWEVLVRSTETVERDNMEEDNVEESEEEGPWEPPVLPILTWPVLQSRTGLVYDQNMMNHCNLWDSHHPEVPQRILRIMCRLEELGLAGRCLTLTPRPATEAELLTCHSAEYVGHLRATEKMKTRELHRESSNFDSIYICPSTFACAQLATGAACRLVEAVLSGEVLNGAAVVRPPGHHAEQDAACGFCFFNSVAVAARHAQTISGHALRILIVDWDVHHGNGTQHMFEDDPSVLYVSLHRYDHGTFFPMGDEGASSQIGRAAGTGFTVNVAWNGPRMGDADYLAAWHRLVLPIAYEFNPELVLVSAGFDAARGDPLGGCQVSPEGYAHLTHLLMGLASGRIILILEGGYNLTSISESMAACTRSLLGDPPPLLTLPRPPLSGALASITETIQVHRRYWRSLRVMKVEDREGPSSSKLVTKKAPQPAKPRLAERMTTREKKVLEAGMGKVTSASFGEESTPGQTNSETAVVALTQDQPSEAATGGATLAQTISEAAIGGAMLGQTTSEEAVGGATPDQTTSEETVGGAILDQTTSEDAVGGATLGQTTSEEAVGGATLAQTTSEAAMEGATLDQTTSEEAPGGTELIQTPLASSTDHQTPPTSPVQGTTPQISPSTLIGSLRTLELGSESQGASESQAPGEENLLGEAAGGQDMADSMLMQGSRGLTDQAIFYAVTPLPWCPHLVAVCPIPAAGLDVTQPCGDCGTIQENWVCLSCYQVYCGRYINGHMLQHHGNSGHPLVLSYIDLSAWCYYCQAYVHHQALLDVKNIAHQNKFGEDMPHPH
As to the kind of experiment: Inhibition of human HDAC6 at 1 uM using p53 (379 to 382 residues) derived fluorogenic peptide RHKKAc. In outline:
as §1

Assay [7] deals with T2, Histone deacetylase 1. The assay is described as follows: Inhibition of human HDAC1 at 1 uM using p53 (379 to 382 residues) derived fluorogenic peptide RHKKAc. In a few lines:
as §1

For assay [8], the target named is Histone deacetylase 5 (Homo sapiens) (UniProt Q9UQL6). As to the kind of experiment: Inhibition of human HDAC5 at 1 uM using Boc-Lys(trifluoroacetyl)-AMC substrate. In a few lines:
as §1

Assay [9] has as its target T1, Histone deacetylase 2. As to the kind of experiment: Inhibition of human HDAC2 at 1 uM using p53 (379 to 382 residues) derived fluorogenic peptide RHKKAc. In outline: as §1
The target of assay [10] is T4, Histone deacetylase 8 (Homo sapiens) (UniProt Q9BY41).
T4 sequence (whole entry): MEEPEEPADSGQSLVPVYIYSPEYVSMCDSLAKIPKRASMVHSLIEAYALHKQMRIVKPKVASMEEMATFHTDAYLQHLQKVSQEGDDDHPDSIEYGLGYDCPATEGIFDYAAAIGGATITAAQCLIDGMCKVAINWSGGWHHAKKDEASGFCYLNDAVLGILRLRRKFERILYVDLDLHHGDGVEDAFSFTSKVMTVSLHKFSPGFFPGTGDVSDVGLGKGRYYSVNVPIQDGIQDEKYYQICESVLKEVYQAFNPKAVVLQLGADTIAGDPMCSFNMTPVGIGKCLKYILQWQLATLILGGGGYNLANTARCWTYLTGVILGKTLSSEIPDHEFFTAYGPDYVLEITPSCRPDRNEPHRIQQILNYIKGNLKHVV
The assay is described as follows: Inhibition of human HDAC8 at 1 uM using p53 (379 to 382 residues) derived fluorogenic peptide RHKAcKAc. In a few lines: as §1

The target of assay [11] is Histone deacetylase 3/Nuclear receptor corepressor 2 (HDAC3/NCoR2) (Homo sapiens) (UniProt O15379+Q9Y618). As to the kind of experiment: Inhibition of human HDAC3/NCOR2 at 1 uM using p53 (379 to 382 residues) derived fluorogenic peptide RHKKAc. The format is protein-complex assay. In outline: as §1
Assay [12] has as its target T3, Protein deacetylase HDAC6 (Homo sapiens). The assay is described as follows: Inhibition of HDAC6 in human MDA-MB-231 cells assessed as increase in histone H3K9 acetylation at 0.1 to 2.5uM incubated for 48 hrs by Western blot method. Type of assay: cell-based. As to conditions: in the assay text read “tubulin acetylation” for “histone H3K9 acetylation”. In a few lines:
(§2)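 Cells treated 48 h at the indicated concentrations, with a reference HDAC inhibitor at 0.25 µM as positive control on each blot. Lysed in 1% SDS, 10 mM EDTA, 50 mM Tris-HCl pH 8.1 with protease/phosphatase inhibitors, then sonicated. Equal protein by SDS-PAGE on nitrocellulose. Primary antibodies 1:1000 overnight at 4°C, HRP secondary, ECL. Blots for pan-H3 and H3K9 acetylation, tubulin acetylation and Notch1.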
On the technique in general: Immunoblotting shows a protein as a band on a membrane.

For assay [13], the target named is T4, Histone deacetylase 8 (Homo sapiens). As to the kind of experiment: Inhibition of HDAC8 in human MDA-MB-231 cells assessed as reduction in Notch1 expression at 0.1 to 2.5uM incubated for 48 hrs by Western blot method. Type of assay: cell-based. In outline: as §2

pIC50: −log10 of the molar value. Active and inactive are the calls of the source. The rule behind the calls is not given here. Where only a bound is given, the exact number is not on record here.

T1 sequence (Q92769 whole entry, the tested form may be a part): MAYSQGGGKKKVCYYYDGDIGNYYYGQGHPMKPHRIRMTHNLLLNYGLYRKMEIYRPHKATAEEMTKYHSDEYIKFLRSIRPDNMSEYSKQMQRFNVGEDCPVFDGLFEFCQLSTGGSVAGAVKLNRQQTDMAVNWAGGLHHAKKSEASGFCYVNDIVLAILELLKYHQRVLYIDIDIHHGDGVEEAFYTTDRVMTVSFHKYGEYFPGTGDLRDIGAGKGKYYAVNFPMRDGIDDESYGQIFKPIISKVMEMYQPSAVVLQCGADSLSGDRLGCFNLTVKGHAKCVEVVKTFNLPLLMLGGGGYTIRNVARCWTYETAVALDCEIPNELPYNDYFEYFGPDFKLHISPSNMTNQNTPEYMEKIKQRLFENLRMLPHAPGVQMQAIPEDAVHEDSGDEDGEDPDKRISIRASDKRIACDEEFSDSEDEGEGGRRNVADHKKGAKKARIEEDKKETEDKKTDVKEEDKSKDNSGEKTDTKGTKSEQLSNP
T2 sequence (Q13547 whole entry, the tested form may be a part): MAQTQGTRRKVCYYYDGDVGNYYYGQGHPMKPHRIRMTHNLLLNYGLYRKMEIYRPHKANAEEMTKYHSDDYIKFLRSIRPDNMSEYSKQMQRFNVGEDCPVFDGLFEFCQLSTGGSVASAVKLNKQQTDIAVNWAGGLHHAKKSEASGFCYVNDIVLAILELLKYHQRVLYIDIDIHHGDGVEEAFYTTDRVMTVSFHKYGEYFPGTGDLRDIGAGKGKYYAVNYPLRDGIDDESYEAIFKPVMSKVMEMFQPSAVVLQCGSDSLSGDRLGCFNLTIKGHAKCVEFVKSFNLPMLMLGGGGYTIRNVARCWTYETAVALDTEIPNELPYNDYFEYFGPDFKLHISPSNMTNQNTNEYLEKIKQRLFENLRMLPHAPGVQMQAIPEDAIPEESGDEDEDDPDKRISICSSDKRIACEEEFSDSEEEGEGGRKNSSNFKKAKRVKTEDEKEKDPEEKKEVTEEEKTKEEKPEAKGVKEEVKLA
Chain of Histone deacetylase 3/Nuclear receptor corepressor 2 (HDAC3/NCoR2) (O15379 whole entry, the tested form may be a part): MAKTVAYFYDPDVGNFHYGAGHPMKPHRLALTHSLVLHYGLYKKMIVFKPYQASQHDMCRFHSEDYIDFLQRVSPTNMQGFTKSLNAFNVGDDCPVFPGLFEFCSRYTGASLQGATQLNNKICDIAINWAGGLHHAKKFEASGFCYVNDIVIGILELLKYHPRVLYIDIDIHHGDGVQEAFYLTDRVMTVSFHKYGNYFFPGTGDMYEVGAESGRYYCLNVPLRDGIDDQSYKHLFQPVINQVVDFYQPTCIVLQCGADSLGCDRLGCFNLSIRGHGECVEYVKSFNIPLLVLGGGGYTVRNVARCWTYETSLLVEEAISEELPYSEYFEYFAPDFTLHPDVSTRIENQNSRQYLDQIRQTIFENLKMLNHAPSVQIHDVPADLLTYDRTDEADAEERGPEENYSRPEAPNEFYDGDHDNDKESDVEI
Chain of Histone deacetylase 3/Nuclear receptor corepressor 2 (HDAC3/NCoR2) (Q9Y618 whole entry, further chain, the tested form may be a part): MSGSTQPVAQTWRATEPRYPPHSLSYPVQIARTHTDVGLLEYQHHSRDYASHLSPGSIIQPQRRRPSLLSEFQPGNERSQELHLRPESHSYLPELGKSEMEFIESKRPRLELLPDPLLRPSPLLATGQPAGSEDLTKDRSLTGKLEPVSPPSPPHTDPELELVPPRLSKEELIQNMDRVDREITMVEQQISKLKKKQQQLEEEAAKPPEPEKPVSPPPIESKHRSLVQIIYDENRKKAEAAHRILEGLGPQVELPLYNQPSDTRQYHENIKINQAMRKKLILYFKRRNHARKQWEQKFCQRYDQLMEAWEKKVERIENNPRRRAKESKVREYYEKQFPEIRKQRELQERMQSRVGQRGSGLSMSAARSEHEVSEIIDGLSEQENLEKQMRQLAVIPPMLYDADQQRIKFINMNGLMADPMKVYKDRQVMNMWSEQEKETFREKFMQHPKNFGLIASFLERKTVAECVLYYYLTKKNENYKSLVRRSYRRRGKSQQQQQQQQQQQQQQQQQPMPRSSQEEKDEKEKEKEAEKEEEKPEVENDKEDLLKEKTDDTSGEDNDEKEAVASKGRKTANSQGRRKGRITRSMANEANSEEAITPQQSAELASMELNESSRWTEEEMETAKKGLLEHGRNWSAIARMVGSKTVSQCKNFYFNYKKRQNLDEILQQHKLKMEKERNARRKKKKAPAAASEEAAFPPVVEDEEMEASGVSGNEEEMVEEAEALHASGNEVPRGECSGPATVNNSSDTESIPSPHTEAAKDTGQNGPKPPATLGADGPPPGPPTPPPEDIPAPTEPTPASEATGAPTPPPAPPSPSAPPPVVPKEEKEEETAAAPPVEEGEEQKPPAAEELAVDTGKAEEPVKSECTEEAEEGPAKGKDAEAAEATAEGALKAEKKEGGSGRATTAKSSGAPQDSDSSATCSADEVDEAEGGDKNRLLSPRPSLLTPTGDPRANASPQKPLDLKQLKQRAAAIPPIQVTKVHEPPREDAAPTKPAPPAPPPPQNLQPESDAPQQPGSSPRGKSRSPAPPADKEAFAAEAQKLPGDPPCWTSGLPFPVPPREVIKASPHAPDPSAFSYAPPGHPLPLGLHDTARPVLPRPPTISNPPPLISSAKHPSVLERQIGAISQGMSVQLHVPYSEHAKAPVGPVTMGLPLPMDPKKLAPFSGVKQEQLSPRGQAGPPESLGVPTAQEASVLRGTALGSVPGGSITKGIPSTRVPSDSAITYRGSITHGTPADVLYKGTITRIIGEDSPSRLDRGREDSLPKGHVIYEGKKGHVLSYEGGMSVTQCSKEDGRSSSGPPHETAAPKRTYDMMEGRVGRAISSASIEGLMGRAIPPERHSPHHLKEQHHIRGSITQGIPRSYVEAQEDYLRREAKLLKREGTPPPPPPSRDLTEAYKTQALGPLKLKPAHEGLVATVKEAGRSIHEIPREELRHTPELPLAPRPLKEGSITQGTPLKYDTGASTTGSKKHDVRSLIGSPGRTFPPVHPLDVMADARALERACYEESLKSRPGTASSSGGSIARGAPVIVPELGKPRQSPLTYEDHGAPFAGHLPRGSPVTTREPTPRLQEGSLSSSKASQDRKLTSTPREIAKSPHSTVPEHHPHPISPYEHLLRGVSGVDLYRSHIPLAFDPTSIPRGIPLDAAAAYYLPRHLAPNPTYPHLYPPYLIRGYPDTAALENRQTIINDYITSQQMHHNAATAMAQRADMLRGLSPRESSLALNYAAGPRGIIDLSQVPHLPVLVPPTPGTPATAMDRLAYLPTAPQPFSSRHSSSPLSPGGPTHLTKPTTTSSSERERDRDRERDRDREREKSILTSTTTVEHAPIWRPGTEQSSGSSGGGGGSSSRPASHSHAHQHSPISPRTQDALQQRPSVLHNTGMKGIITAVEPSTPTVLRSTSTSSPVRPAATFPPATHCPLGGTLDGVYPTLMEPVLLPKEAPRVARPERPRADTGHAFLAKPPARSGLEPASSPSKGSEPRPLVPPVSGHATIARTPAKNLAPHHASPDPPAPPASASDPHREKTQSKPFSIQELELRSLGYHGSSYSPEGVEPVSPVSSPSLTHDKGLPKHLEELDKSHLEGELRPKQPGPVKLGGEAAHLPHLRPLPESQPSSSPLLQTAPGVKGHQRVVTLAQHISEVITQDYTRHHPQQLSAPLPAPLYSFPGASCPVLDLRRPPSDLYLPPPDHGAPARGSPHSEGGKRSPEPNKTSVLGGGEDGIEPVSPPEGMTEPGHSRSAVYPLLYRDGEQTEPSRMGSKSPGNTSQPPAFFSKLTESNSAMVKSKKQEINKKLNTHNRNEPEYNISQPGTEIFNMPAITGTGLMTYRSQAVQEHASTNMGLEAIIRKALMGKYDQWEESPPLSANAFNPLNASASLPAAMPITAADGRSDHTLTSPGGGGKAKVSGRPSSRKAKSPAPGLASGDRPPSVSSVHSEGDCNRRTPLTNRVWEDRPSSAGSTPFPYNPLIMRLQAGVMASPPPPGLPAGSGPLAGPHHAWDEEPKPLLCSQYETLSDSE

In general, pIC50 refers to the IC50 on a negative log10 scale, so that one unit is a factor of ten. High values mean a small IC50, low ones a large IC50. With `Nc1cc(F)ccc1NC(=O)c1ccc(NC(=O)Cc2ccc(F)cc2)cn1`, the pIC50 in assay [1] was 5.52; in assay [2], 6.41; in [3] it was 6.43.
In the case of `CC[C@@H](C(=O)Nc1ccc(C(=O)Nc2ccc(F)cc2N)cc1)c1ccccc1`, the Ratio IC50 in [4] amounted to 10.9. For the same compound, the figures for the pIC50 in assay [1], in [2] and in assay [3] were 5.92, 6.96 and 5.92, respectively.
As to `CC[C@H](C(=O)Nc1ccc(C(=O)Nc2ccc(F)cc2N)cc1)c1ccccc1`, the Ratio IC50 in [4] was 14.7. The pIC50 in [1] was 5.32; in [2], 6.77; in assay [3], 5.60.
On to `Nc1cc(F)ccc1NC(=O)c1ccc(NC(=O)Cc2ccc(C(F)(F)F)cc2)cn1`, for which the pIC50 in assay [1], in [2] and in assay [3] was under 5.00 throughout.
Take `CC[C@H](C(=O)Nc1ccc(C(=O)Nc2ccc(F)cc2N)nc1)c1ccccc1`: the pIC50 was 5.38 in [1], 6.28 in assay [2] and 6.21 in assay [3].
The term inhibition denotes the drop in the measured response relative to a control, in per cent. Turning to `CC(C)(C(=O)Nc1ccc(C(=O)Nc2ccccc2N)cc1)c1ccccc1`, the inhibition in assay [5] turned out to be 6%; in [6], 4%; in [7] it was 49%; in assay [8] it was 0%; in assay [9] it was 34%; in [10], 0%. The inhibition in [11] is 36%.
Regarding `CC[C@@H](C(=O)Nc1ccc(C(=O)Nc2ccc(F)cc2N)nc1)c1ccccc1`, the inhibition result in assay [12] and in assay [13] was “inactive” in each case. The negative-log IC50 (pIC50) in [1] is 6.20; in assay [2] it was 7.22; in assay [3], 6.52.
`Nc1cc(F)ccc1NC(=O)c1ccc(NC(=O)C2CC2c2ccccc2)cc1` (stereo unspecified): the inhibition in assay [5] was found to be 0%; in [6], 0%; in assay [7], 0%; in assay [8], 3%; in assay [9], 9%; in assay [10], 14%. Also, the inhibition in [11] is 82%. Moreover, the pIC50 in [1] was under 5.00; in assay [2], 6.70; in assay [3], under 5.00.
With `C[C@H](C(=O)Nc1ccc(C(=O)Nc2ccc(F)cc2N)cc1)c1ccccc1`, in assay [4], the Ratio IC50 amounted to 13. Moreover, the pIC50 in assay [1] is 5.47; in assay [2], 6.64; in [3] it was 5.49.
Regarding `CC(C)[C@@H](C(=O)Nc1ccc(C(=O)Nc2ccc(F)cc2N)cn1)c1ccccc1`, the pIC50 in assay [1] was 5.08; in [2], 5.77; in assay [3], under 5.00.
Regarding `Nc1cc(F)ccc1NC(=O)c1ccc(NC(=O)[C@@H]2C[C@@H]2c2ccccc2)cc1` (relative stereo), the pIC50 in assay [1] was 5.68; in assay [2], 6.70; in assay [3] it was 5.89.
On to `Nc1cc(F)ccc1NC(=O)c1ccc(NC(=O)CCc2ccccc2)cn1`, for which the inhibition entry in assay [7], in assay [9] and in [11] was “inactive” each time. Moreover, the pIC50 in assay [1] was 5.11; in assay [2], under 5.00; in assay [3] it was 5.89.
As to `Nc1cc(F)ccc1NC(=O)c1ccc(NC(=O)Cc2ccc(F)cc2)cc1`, the pIC50 in assay [1] was 5.57; in assay [2] it was 6.70; in [3] it was 5.26.
As for `Nc1cc(F)ccc1NC(=O)c1ccc(NC(=O)C2CC2c2ccccc2)cn1` (stereo unspecified), the pIC50 in [1] was 5.31; in [2], 6.00; in assay [3] it was 5.92.
For `Nc1cc(F)ccc1NC(=O)c1ccc(NC(=O)Cc2ccccc2)cn1`, in that order: 5.70, 6.28 and 5.96.
As for `C[C@@H](C(=O)Nc1ccc(C(=O)Nc2ccc(F)cc2N)nc1)c1ccccc1`, the inhibition result in assay [12] and in assay [13] was “inactive” in each case. The pIC50 is 5.52 in assay [1], 6.24 in assay [2] and 6.12 in [3].
On to `Nc1cc(F)ccc1NC(=O)c1ccc(NC(=O)Cc2ccc(C(F)(F)F)cc2)cc1`, for which the inhibition in assay [5] amounted to 0%; in assay [6], 0%; in [7], 41%; in [8], 0%; in [9], 32%; in [10], 5%. This compound showed an inhibition in assay [11] of 36%. For the same compound, the pIC50 in assay [1] was 5.89; in assay [2], 6.70; in [3], 5.82.
As to `Nc1ccccc1NC(=O)c1ccc(NC(=O)Cc2ccc(C(F)(F)F)cc2)cc1`, the inhibition in [5] is 0%; in assay [6] it was 0%; in assay [7], 78%; in [8] it was 0%; in assay [9] it was 38%; in [10] it was 0%. The compound further returned an inhibition in [11] of 33%.
As for `C[C@H](C(=O)Nc1ccc(C(=O)Nc2ccc(F)cc2N)nc1)c1ccccc1`, the inhibition result in [12] and in assay [13] was “inactive” in each case. For the same compound, the pIC50 is 5.70 in assay [1], 6.89 in assay [2] and 5.85 in [3].
Consider `CC(C)[C@H](C(=O)Nc1ccc(C(=O)Nc2ccc(F)cc2N)nc1)c1ccccc1`, for which the inhibition result in assay [12] and in [13] was “inactive” in each case. Moreover, the pIC50 in [1] was 5.60; in assay [2] it was 6.52; in assay [3], 5.82.
In the case of `CC(C)[C@@H](C(=O)Nc1ccc(C(=O)Nc2ccc(C(F)(F)F)cc2N)cc1)c1ccccc1`, the inhibition in assay [5] was 3%; in [6], 0%; in assay [7], 6%; in [8], 0%; in assay [9], 4%; in assay [10], 0%. The same compound registered an inhibition in assay [11] of 0%.
On to `Nc1cc(F)ccc1NC(=O)c1ccc(NC(=O)CCc2ccccc2)cc1`, for which the pIC50 is 5.96 in assay [1], 6.10 in assay [2] and 5.92 in assay [3].
